Source: ChEMBL document CHEMBL5696442, “Discovery of type II inhibitors of TGFβ-activated kinase 1 (TAK1) and mitogen-activated protein kinase kinase kinase kinase 2 (MAP4K2)” (J Med Chem, 2015)

Experiments:
[1] = target: T1, Ephrin type-B receptor 4 (Homo sapiens) (UniProt P54760); experiment: Inhibition of EphB4 ACT labeling site in human Huh-7 cell lysate at 1 uM by KiNativ Profiling analysis relative to control; type: subcellular
T1 sequence (whole entry): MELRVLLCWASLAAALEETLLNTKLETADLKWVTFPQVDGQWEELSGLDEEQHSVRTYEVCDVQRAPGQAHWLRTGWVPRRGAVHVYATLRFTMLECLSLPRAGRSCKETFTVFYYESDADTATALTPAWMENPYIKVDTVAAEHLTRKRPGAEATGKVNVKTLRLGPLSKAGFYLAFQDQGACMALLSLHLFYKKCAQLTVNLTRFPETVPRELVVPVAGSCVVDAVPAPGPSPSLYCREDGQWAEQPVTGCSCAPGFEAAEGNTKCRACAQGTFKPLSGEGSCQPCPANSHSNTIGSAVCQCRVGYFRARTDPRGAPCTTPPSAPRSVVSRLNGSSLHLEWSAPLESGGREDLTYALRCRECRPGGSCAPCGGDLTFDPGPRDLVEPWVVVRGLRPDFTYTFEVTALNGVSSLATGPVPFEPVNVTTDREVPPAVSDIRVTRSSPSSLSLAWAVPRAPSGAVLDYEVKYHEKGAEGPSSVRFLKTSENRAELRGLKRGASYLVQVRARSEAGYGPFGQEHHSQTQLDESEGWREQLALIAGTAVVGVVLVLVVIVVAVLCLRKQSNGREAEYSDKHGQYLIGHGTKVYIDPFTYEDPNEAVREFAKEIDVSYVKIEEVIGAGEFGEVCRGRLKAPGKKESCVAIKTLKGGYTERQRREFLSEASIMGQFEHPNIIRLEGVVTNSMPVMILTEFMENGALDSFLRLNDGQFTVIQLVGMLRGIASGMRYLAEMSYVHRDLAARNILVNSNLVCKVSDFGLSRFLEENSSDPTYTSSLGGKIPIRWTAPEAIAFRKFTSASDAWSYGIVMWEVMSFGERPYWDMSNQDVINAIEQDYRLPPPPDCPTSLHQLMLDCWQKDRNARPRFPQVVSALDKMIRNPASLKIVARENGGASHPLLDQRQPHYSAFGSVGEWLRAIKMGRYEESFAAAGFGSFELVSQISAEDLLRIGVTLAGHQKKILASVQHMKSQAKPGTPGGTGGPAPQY

[2] = AUC last in Swiss albino mouse at 10 mg/kg, po measured upto 24 hrs by LC/MS/MS analysis; type: ADME, organism-based; settings: in vivo
[3] = target: Tyrosine-protein kinase Fer (Homo sapiens, UniProt P16591); experiment: Inhibition of FER ACT labeling site in human A-375 cells at 5 uM by KiNativ Profiling analysis relative to control; type: cell-based
Chain of Tyrosine-protein kinase Fer (P16591 whole entry, looked up): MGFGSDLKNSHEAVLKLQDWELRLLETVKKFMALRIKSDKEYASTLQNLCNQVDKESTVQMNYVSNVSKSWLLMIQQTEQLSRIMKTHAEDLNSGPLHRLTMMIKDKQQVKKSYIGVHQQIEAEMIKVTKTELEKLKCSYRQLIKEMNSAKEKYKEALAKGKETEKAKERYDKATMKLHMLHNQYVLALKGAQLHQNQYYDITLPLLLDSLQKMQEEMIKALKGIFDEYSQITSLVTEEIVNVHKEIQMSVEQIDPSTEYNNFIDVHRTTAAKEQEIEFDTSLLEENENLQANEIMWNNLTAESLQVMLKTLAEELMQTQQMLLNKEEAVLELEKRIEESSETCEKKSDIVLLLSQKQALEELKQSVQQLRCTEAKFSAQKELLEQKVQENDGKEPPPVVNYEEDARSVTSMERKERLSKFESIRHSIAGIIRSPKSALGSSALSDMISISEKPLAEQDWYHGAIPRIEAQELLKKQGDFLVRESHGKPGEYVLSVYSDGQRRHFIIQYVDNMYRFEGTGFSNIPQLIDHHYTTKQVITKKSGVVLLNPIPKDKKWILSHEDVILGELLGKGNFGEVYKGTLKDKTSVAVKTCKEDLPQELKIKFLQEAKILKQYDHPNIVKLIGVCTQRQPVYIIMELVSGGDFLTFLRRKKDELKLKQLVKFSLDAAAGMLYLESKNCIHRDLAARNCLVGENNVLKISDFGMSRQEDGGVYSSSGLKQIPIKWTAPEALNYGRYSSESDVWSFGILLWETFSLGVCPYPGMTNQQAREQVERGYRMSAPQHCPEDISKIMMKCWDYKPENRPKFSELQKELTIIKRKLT

[4] = target: T2, Tyrosine-protein kinase Lyn (Homo sapiens, UniProt P07948); experiment: Inhibition of LYN Lys1 labeling site in human A-375 cells at 5 uM by KiNativ Profiling analysis relative to control; type: cell-based
Target sequence in this assay (P07948 2-512 limits assumed): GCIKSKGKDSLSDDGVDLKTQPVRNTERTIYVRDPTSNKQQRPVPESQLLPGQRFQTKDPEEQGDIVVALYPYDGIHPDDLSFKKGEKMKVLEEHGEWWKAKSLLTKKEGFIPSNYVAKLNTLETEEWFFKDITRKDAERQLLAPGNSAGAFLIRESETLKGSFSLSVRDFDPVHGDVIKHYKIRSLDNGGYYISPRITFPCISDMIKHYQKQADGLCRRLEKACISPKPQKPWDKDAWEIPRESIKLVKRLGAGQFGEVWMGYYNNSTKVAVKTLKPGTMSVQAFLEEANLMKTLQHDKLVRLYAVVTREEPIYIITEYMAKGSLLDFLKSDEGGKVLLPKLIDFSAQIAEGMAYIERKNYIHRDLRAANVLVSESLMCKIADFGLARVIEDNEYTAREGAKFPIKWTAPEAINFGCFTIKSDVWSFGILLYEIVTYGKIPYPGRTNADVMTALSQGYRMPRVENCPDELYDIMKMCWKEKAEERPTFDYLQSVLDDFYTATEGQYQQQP

[5] = target: Mitogen-activated protein kinase kinase kinase kinase 4 (Homo sapiens, UniProt O95819); experiment: Inhibition of ZC1 Lys2 labeling site in human A-375 cells at 0.5 uM by KiNativ Profiling analysis relative to control; type: cell-based
Chain of Mitogen-activated protein kinase kinase kinase kinase 4 (O95819 2-1239 limits assumed): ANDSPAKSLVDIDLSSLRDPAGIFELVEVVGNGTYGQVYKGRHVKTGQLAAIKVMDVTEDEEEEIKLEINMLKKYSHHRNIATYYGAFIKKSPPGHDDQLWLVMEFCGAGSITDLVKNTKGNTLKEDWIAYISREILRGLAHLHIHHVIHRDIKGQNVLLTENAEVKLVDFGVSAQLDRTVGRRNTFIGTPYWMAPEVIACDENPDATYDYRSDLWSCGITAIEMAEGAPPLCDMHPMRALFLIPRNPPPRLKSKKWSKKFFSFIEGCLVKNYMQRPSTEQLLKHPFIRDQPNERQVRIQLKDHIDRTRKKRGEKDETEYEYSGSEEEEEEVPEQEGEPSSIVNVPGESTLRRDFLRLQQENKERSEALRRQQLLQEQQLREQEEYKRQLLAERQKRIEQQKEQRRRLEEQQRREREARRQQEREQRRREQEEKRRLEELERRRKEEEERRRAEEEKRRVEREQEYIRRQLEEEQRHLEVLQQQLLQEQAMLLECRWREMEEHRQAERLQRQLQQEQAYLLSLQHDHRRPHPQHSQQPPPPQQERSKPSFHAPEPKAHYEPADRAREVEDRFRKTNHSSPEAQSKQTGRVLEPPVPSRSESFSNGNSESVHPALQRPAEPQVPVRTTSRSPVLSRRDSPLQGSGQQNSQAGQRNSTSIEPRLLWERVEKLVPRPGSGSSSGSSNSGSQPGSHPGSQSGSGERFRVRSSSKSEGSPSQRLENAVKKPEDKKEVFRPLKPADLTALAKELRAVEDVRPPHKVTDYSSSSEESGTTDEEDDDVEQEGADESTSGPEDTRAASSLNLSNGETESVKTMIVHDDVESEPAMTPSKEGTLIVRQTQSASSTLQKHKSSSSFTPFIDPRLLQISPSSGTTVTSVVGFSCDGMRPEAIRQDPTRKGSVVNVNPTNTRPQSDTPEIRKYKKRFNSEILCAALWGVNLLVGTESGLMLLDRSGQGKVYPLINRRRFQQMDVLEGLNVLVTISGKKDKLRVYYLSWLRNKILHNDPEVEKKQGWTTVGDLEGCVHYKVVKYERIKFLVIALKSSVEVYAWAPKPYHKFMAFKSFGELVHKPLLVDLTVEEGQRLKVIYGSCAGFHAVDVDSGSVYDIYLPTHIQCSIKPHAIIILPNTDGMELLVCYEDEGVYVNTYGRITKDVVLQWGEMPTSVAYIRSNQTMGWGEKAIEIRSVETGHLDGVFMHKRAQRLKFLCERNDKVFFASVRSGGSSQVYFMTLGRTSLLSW

[6] = target: T2, Tyrosine-protein kinase Lyn; experiment: Inhibition of LYN (unknown origin) Lys1 labeling site by KiNativ Profiling analysis
Target sequence in this assay (P07948 whole entry): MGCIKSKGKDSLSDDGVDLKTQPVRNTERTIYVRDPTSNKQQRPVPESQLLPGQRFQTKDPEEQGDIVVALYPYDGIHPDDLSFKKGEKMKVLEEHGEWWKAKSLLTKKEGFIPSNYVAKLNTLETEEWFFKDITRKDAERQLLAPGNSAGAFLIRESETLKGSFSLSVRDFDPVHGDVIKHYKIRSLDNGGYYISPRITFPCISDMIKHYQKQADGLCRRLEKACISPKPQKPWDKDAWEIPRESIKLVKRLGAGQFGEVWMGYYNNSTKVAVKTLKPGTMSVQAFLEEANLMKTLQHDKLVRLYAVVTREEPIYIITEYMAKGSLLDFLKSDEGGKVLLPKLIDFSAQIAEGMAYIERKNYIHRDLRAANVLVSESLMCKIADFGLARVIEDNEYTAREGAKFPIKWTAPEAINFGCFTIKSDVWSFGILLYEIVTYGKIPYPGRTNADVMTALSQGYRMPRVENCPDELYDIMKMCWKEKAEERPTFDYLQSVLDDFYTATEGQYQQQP

[7] = target: T3, Serine/threonine-protein kinase ULK3 (Homo sapiens) (UniProt Q6PHR2); experiment: Inhibition of ULK3 Lys2 labeling site in human A-375 cells at 5 uM by KiNativ Profiling analysis relative to control; type: cell-based
T3 sequence (whole entry): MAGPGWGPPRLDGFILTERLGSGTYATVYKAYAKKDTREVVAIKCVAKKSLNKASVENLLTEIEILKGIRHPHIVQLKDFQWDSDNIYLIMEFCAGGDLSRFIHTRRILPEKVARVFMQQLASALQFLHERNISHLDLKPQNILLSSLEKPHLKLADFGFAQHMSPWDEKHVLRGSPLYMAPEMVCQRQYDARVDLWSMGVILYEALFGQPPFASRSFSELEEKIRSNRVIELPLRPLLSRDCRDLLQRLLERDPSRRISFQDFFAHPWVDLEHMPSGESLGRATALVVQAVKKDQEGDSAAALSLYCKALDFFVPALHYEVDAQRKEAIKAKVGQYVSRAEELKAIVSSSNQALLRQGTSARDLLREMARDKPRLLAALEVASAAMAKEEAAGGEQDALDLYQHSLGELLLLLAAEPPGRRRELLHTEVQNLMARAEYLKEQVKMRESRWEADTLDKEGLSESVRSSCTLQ

[8] = target: T4, Aurora kinase A (Homo sapiens) (UniProt O14965); experiment: Inhibition of AurA Lys2 labeling site in human A-375 cells at 0.5 uM by KiNativ Profiling analysis relative to control; type: cell-based
T4 sequence (whole entry): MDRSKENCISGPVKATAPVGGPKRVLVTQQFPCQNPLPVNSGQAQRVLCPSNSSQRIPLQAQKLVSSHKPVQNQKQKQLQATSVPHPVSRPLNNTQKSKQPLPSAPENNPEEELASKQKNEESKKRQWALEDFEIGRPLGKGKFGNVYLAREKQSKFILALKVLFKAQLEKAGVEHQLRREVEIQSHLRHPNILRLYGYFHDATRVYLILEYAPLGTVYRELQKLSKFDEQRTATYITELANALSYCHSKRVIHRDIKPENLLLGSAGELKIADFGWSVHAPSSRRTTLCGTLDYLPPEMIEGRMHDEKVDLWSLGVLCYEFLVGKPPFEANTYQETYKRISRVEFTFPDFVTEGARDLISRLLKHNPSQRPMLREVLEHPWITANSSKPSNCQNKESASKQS
How it was run: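 Intact A375 melanoma cells were treated with compound at 5 or 0.5 μM, then lysed. Lysate kinases were labeled with a lysine-reactive ATP or ADP-biotin probe (KiNativ). Inhibition is read as protection of each kinase labeling site from probe labeling.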

[9] = target: Serine/threonine-protein kinase MRCK beta (Homo sapiens) (UniProt Q9Y5S2); experiment: Inhibition of MRCKb in human A-375 cells at 0.5 uM by KiNativ Profiling analysis relative to control; type: cell-based
Chain of Serine/threonine-protein kinase MRCK beta (Homo sapiens) (Q9Y5S2 whole entry): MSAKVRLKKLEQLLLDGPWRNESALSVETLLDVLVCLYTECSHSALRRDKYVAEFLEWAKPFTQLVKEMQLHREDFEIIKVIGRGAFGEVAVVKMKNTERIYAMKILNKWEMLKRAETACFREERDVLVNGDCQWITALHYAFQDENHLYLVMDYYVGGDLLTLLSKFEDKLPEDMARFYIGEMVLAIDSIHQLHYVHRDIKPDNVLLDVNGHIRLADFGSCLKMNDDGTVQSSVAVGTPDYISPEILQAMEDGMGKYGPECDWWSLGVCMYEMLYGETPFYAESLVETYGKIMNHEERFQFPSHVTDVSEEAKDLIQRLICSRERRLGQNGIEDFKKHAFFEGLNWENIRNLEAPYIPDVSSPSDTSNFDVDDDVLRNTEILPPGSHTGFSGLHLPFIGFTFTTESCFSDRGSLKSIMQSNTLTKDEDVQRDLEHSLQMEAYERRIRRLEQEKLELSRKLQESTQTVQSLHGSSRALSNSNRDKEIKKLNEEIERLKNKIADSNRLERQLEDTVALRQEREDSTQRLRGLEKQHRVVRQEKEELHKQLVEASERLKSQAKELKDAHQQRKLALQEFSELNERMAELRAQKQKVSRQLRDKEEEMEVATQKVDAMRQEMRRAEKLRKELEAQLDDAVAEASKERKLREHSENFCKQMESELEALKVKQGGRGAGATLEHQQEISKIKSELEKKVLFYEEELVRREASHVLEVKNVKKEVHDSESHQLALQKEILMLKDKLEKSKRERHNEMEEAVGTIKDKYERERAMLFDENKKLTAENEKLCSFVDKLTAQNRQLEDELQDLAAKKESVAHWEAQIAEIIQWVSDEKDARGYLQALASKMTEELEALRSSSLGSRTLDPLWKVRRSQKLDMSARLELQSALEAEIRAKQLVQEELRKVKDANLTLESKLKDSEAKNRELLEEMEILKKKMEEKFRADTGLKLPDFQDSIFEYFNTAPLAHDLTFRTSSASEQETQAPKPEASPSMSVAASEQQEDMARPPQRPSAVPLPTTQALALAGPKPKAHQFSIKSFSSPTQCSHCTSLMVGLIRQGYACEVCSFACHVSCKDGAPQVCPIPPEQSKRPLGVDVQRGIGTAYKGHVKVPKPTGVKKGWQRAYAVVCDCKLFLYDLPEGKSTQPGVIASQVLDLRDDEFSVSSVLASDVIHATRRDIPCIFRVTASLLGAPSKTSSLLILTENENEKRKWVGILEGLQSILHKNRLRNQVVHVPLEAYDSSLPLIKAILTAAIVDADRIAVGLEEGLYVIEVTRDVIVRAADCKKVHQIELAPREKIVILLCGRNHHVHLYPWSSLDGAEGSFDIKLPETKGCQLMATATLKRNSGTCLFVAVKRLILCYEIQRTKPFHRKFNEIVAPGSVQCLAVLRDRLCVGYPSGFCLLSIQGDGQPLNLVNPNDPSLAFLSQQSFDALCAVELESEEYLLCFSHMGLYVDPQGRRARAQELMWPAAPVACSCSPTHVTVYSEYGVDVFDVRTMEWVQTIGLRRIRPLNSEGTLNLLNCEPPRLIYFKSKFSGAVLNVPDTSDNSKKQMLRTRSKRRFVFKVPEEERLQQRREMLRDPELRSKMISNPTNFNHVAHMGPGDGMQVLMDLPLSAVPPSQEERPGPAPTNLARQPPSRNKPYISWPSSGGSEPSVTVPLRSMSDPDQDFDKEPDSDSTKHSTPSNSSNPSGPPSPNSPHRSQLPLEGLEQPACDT

[10] = target: Aurora kinase B (Homo sapiens) (UniProt Q96GD4); experiment: Inhibition of AurB ATP Loop labeling site in human A-375 cells at 0.05 uM by KiNativ Profiling analysis relative to control; type: cell-based

Row | SMILES | inhibition [1] [%] | AUClast [2] [ng·h/mL] | inhibition [3] [%] | inhibition [4] [%] | inhibition [5] [%] | IC50 [6] [nM] | inhibition [7] [%] | inhibition [8] [%] | inhibition [9] [%] | inhibition [10] [%]
1 | CNc1cc(Oc2cc(C(=O)Nc3cc(N4CCN(C)CC4)cc(C(F)(F)F)c3)ccc2C)ncn1 | 0.2 |  |  |  |  |  |  |  |  | 
2 | CCN1CCN(Cc2ccc(NC(=O)c3ccc(C)c(/C=C/c4cnc5[nH]ccc5c4OC)c3)cc2C(F)(F)F)CC1 |  | 295 | 74 | > 95 | 48.1 | 29.5 | 52.5 | 0.7 | 7.3 | 14.1
3 | CNc1cc(Oc2cc(C(=O)Nc3cc(-n4cnc(C)c4)cc(C(F)(F)F)c3)ccc2C)ncn1 | 1.2 |  |  |  |  |  |  |  |  | 
4 | CCN1CCN(Cc2ccc(NC(=O)c3ccc(C)c(Oc4ccnc5[nH]ccc45)c3)cc2C(F)(F)F)CC1 |  | 1369 | 96.8 | > 95 | 70.8 | 12.9 | 44.8 | 12 | -3 | 32.5
